Results as given in PubChem BioAssay AID624017 (Broad Institute, 2012).

Tested on: ldlA[mSR-BI] cells, [3H]cholesterol efflux to HDL
Experiment: inhibitors of SR-BI-mediated cholesterol efflux to HDL, dose response, mechanism study for SR-BI HDL uptake inhibitor project, ldlA[mSR-BI] cells, [3H]cholesterol, powder samples, set 2 (AID 624017)
Outline: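 Dosing – 0.5% DMSO vehicle · Material – ldlA[mSR-BI] cells prelabelled with [3H]cholesterol · Incubation – 2-day label, 24 h equilibration, 1 h compound pretreatment, 2 h efflux · Signal – scintillation counting of medium and lysate [3H] · Probe or stimulus – HDL as cholesterol acceptor, 100 µg/mL final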

`CC(C)NC(=O)Nc1ccc2c(c1)C(=O)N([C@H](C)CO)C[C@@H](C)[C@H](CN(C)S(=O)(=O)c1ccc(Cl)cc1)O2` was tested. Which IC50 did it give?
The IC50 was 250 nM.
